This is a sample that favours compounds with a hit; in the whole collection about 5.2% have one here.
PfM18AAP inh: PfM18AAP enzyme inhibition; recombinant PfM18AAP, H-Glu-NHMec fluorogenic cleavage; inhibition, % at 7.35 µM; 290,000 compounds, 1.2% hits; AID 1822;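 active = inhibition above the campaign mean inhibition over all tested compounds plus 3 SD, cut at about 28% in these data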;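 also: 0% = plate median of test compound wells and 100% = 2 mM ZnCl2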
NS3 helicase inh: HCV NS3 helicase inhibition. NS3 helicase DNA unwinding, Cy5 molecular beacon fluorescence. 290,000 compounds, 0.56% hits. AID 1800. inhibition, % at 10.9 µM;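 active = inhibition above the mean of all tested compounds plus 3 SD, set per campaign, cut at about 35% in these data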;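 also: 0% = DMSO wells and 100% = thioflavine S control wells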
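Assay system – hepatitis C virus NS3 helicase domain fragment enzyme · Buffer or medium – MOPS pH 6.5, MgCl2, DTT, Tween20, BSA · Reagent – Cy5/quencher beacon DNA duplex and ATP to start · Compound – single 10.9 µM dose · Timing – 1 h at 25 °C · Technique – Cy5 beacon fluorescence read at start and 1 h · Measure – % inhibition of unwinding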
ALR H2O2 inh: blocks human ALR sulfhydryl oxidase activity. P55789. purified ALR, DTT oxidation, H2O2 HRP-luminol luminescence. inhibition, % (no concentration beside the values). 290,000 compounds, 3.8% hits;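 active = mean replicate inhibition above about 79%, with every replicate also reaching it, limit read from the data; inconclusive = only one of the two criteria met; inactive = mean below limit and not every replicate reaching it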
Target sequence (P55789 whole entry, looked up): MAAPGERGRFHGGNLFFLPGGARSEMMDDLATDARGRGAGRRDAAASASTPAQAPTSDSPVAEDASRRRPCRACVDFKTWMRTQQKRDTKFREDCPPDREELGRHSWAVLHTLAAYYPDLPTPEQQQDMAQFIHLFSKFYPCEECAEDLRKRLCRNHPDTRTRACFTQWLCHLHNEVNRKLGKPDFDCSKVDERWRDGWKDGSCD
HCV core dimer: blocks dimerization of HCV core protein. AID 1899. TR-FRET GST/Flag-core106 dimerization, 1536-well. 300,000 compounds, 0.33% hits. inhibition, % at 5 µM;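 active = inhibition above the mean of all tested compounds plus 3 SD, set per screening campaign, cut at about 45% in these data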
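Test system: GST/Flag-tagged HCV core106 proteins; Medium: KF-containing HEPES buffer, pH 7.45, DTT, CHAPS, BSA; Times: compound-protein-antibody incubation 4 h at 22.5 °C; Detection: TR-FRET 671 and 617 nm emission; Benchmarks: wells lacking GST-core106 and wells with excess unlabelled core106.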
EBNA-1 inh: blocks EBNA-1 binding to DNA; EBNA-1 DNA binding, fluorescence polarization; inhibition, % at 14.8 µM; 300,000 compounds, 0.34% hits; in the data active = inhibition above about 28%
ZTA counter: ZTA (EBV) inhibition in EBNA-1 counter-screen | P03206 | ZTA-DNA binding, fluorescence polarization | inhibition, % at 11 µM | 320,000 compounds, 0.15% hits; in the data active = inhibition above about 33%
Target sequence (P03206 whole entry, looked up): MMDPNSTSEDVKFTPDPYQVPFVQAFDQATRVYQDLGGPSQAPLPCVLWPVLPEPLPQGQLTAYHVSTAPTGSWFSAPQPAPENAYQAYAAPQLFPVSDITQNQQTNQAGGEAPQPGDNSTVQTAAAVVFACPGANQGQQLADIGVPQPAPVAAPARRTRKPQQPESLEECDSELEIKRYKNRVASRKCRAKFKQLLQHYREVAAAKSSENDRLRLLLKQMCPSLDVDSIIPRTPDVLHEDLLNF
Numbers without * were called inactive; u = inconclusive; x = not tested or not shown.

SMILES	PfM18AAP inh	NS3 helicase inh	ALR H2O2 inh	HCV core dimer	EBNA-1 inh	ZTA counter
Cc1ccc(S(=O)(=O)N2CCC[C@H]2C(=O)Nc2ccc(F)cc2C)cc1	x	x	-5	x	x	x
CC(=O)c1cccc(NC(=O)CSCc2ccc(Br)cc2)c1	3	-5	-10	-6	-1	-8
COC(=O)c1cc(-c2c(C)nn(-c3ccccc3)c2C)n[nH]1	-1	2	86*	-6	7	-22
O=C(NC(=S)N1CCN(c2ccccc2)CC1)c1ccco1	x	x	98*	x	x	x
CCOC(=O)C(=O)NNc1ccc(F)cc1	2	-3	99*	0	5	4
CCCN(C(=O)CSc1nc2cc(S(=O)(=O)N(CC)CC)ccc2o1)C1CCS(=O)(=O)C1 (stereo not drawn)	x	x	x	1	-13	-6
C[C@@H]1COC(=O)[C@H](Cc2ccc(F)cc2)CC/C=C\C[C@@H](CC(=O)NCCO)C(=O)N1	x	x	-5	x	x	x
CC(=O)Nc1ccc(-c2csc(NNC(=O)c3ccccc3)n2)cc1	25	4	100*	10	-12	-3
CCOc1ccc(C2C3=C(CCCC3=O)Nc3ccc4ncccc4c32)cc1 (stereo not drawn)	6	-6	-22	3	-2	0
COC(=O)[C@@]12CCCN1[C@H](c1ccc(-c3ccccc3)cc1)[C@@H]1C(=O)N(C)C(=O)[C@@H]12	x	x	-5	6	-4	-13
CCCn1cnc2cc(NCc3cccc(OC)c3O)ccc21	13	-6	85*	-4	-3	22
CN(CCNC(=O)C1CCN(S(=O)(=O)N2CCOCC2)CC1)CCc1ccccc1	-6	4	0	-4	-2	-3
CN(C)c1ccc(/C=N/NC(=O)CSc2ccccn2)cc1	2	-7	99*	-9	4	1
CC(=O)Nc1ccc(-c2csc(NC(C)c3ccccc3)n2)cc1 (stereo not drawn)	-3	0	3	27	6	4
O=C(Cn1c(=O)n(Cc2ccco2)c(=O)c2c3c(sc21)CCCCC3)c1ccccc1	-2	26	63	72*	25	1
Cc1cccc(-c2nc(CS(=O)CC(=O)NCCc3ccc(Cl)cc3)c(C)o2)c1 (stereo not drawn)	0	-2	91*	-1	-22	10
CCC(c1nnc(SCC(=O)Nc2ccc(C(=O)Nc3ccccc3OC)cc2)o1)N(C)C (stereo not drawn)	12	5	99*	30	7	6
C=CCn1c(SCC(=O)c2ccc(O)c(O)c2)nnc1-c1ccc(OC)cc1	x	x	91*	x	x	6
Cc1onc(-c2ccccc2)c1C(=O)Nc1ccc(Cl)c(S(=O)(=O)N2CCOCC2)c1	x	x	x	x	x	-18
O=C(CCl)N(c1ccc(Cl)cc1)c1c[nH]c2ccccc12	9	-15	98*	2	-10	9
O=C(O)C(Cc1ccccc1)N1C(=O)/C(=C/C=C/c2ccco2)SC1=S (stereo not drawn)	13	31	x	x	x	x
N#Cc1ccccc1NS(=O)(=O)c1cc2c3c(c1)CCN3C(=O)CC2	x	x	-10	2	-4	6
Cc1cc(Br)cc(C=Nc2ccc(N3CCOCC3)cc2)c1O	x	x	36	-2	0	-17
COc1cc(/C=C2/SC(=S)N(CC(=O)O)C2=O)ccc1OC(=O)c1ccco1	11	12	98*	-17	-8	0
N#C/C(=N\Nc1c(Cl)cccc1Cl)C(=O)NN	11	-3	98*	-16	-4	-11
SMILES	PfM18AAP inh	NS3 helicase inh	ALR H2O2 inh	HCV core dimer	EBNA-1 inh	ZTA counter
O=[N+]([O-])c1ccc(-c2c[nH]c(=S)[nH]2)cc1	14	19	98*	53*	1	5
CC1CC(C)CN(C(=O)CSc2nc(N)cc(=O)[nH]2)C1 (stereo not drawn)	-5	4	2	-3	-6	-10
CC(C)c1ccc(NC(=O)CSc2nc(=O)n(CCN3CCOCC3)c3c2CCC3)cc1	x	x	99*	-1	-4	-1
O=C(CC(=O)N/N=C/c1ccc(O)cc1)N/N=C/c1ccc(O)cc1	14	8	99*	-3	7	-2
C#CCOc1ccc(C2C3=C(CC(C)(C)CC3=O)N(CC(=O)O)C3=C2C(=O)CC(C)(C)C3)cc1	5	9	-1	2	-3	-14
CCN(CC)c1ccc(C(=O)N/N=C(\C)c2ccc(O)cc2)cc1	-20	-18	94*	0	5	9
CC(=O)Nc1ccc(SC[C@H](Cc2ccccc2)N2CCN(CCc3ccccc3)CCC2=O)cc1	x	x	x	4	9	-11
Cc1ccc(NC(=S)NNC(=O)c2ccccc2OC(F)F)cc1	4	-1	x	-5	9	0
COc1ccc(NC(=O)c2cc(C)no2)cc1	-1	-6	-2	-2	7	-7
Cn1c(Cc2cccs2)nnc1SCC(=O)Nc1ccc(C(N)=O)cc1	x	x	5	3	-12	-8
O=C1N[C@@H](Cc2ccccc2)C(=O)N2[C@H]1C[C@]1([C@]34C[C@H]5C(=O)N[C@@H](Cc6ccccc6)C(=O)N5[C@H]3N(S(=O)(=O)c3ccccc3)c3ccccc34)c3ccccc3N(S(=O)(=O)c3ccccc3)[C@H]21	x	x	1	60*	9	5
O=C(N/N=C/c1ccc(N2CCCC2)c([N+](=O)[O-])c1)c1cccnc1	11	11	-12	-9	0	7
CC1CN(C(=O)CCC(=O)NCc2ccccc2)c2ccccc2O1 (stereo not drawn)	-5	-4	4	-1	-6	1
OCC1(CCc2ccccc2)CCN(Cc2cccn2-c2cccnc2)CC1	4	-2	-2	0	-22	-4
CCCn1c(=O)c2sccc2n2c(CCCC(=O)NCC3CCCO3)nnc12 (stereo not drawn)	2	-5	-3	-1	-3	-22
COc1ccc(NC(=O)CN2CCN(CC(=O)Nc3ccc(OC)cc3)CC2)cc1	10	-3	-4	-4	1	-5
Cc1cc(O)ccc1Nc1nc2ccccc2nc1Nc1ccc(O)cc1C	-6	5	43	6	-1	-2
O=c1c(O)c(-c2ccc(O)cc2O)oc2cc(O)cc(O)c12	30*	11	x	x	x	x
O=C(NCc1ccccc1F)C1CCCN1S(=O)(=O)c1ccc(F)cc1 (stereo not drawn)	-5	-1	16	6	-11	-2
CCCn1c(SCC(=O)N2CC(=O)Nc3ccccc32)n[nH]c1=O	x	x	-1	x	x	x
Cc1ccc(-n2nc3c(N4CCC(C(=O)NCc5cccc(F)c5)CC4)nnc(C)c3c2C)cc1	1	-35	-2	16	-3	9
COc1cccc(NC(=S)Nc2ccc(O)cc2)c1	35*	-2	99*	-8	-11	5
NC(=O)/C(N=Nc1ccccc1)=N/Nc1ccccc1	x	x	-40	-23	0	-3
CC(C)(C)NC(=O)NC(=O)CSc1n[nH]c(-c2ccccc2Br)n1	-4	-1	96*	-3	-2	-2
CCOC(=O)c1ccc2c(c1)n(CC)c(/C=C/N(C)c1ccccc1)[n+]2CC	3	-15	1	5	2	18
